Screening results deposited in PubChem by The Scripps Research Institute Molecular Screening Center.
OX1R antag-1: antagonists of human orexin 1 receptor; O43613; CHO/OX1R cells, Fluo-8 calcium fluorescence, orexin A; AID 434989; actives 0.43% (n = 330,000); inhibition, % at 5 µM;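 active = inhibition above its plate's threshold, mean inhibition of all tested compounds on the plate plus 3 SD, cut at about 37% in these data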
Target sequence (O43613 whole entry, looked up): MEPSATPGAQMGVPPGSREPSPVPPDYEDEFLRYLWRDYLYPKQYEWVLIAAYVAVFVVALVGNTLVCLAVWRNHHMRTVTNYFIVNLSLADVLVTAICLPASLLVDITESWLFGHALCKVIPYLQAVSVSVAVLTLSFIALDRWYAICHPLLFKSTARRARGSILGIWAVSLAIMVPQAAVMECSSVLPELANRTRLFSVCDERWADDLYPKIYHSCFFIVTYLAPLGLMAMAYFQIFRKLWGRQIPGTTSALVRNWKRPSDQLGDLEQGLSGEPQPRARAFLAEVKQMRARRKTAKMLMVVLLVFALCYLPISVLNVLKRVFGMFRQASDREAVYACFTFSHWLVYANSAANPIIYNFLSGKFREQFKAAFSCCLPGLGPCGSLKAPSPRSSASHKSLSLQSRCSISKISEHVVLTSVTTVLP
GalR3 antagonist: human GalR3 antagonism | O60755 | HEK293 GalR3-CNG cAMP membrane potential fluorescence; galR3 body fused to GalR1 C-terminus | inhibition, % at 3 µM | actives 0.44% (n = 360,000) | AID 651719;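 active = inhibition above the screen-wide average plus 3 SD, cut at about 13% in these data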;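 also: forskolin and galanin both at EC90 stimulate the cells; cAMP rise reported by CNG channel membrane potential dye signal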
CHO parental Ca: counter-screen for OX1R antagonists: effect in parental CHO cells; parental CHO-K1, ATP-induced calcium, Fluo-8 fluorescence; inhibition, % at 5.6 µM; actives 0.63% (n = 330,000); AID 463079;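 active = inhibition above that plate's mean sample inhibition plus 3 SD, cut at about 26% in these data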
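material = parental CHO cells | also added = ATP as calcium-mobilizing challenge | dosing = single point at 5.6 µM | detection = intracellular calcium via Fluo-8 no-wash fluorescent dye | read-out = % inhibition | benchmarks = low control ATP plus DMSO, high control DMSO only | repeats = one well per compound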
GPR7 antag: antagonists of human GPR7 (neuropeptides B/W receptor 1). actives 1.1% (n = 290,000). inhibition, % at 4.4 µM. P48145. GPR7-expressing cells, fluorescence antagonist assay; in the data active = inhibition above about 16%, passing the limit was not always enough;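 also: cells stimulated with the agonist NPW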
OX1R antag-2: antagonists of human orexin 1 receptor (OX1R); OX1R-expressing cells, FRET antagonist read-out; O43613; actives 1.8% (n = 330,000); inhibition, % at 6.6 µM; in the data active = inhibition mostly above about 38%, no sharp cut-off; inactive = mostly below about 40%
Large screens that a line does not name were inactive. Compounds with a hit are over-represented: about 3.1% of the library has one in this group of screens.

COc1cc(-c2nccc3cc4c(cc23)OCO4)cc(OC)c1OC	none (no result: OX1R antag-1, CHO parental Ca, GPR7 antag, OX1R antag-2)
Cc1ccc(S(=O)(=O)NC(C)(C)CSc2nnc(Nc3ccccc3)s2)cc1	OX1R antag-1 49.5, CHO parental Ca 53.0
Cc1ccc(NC2=C/C(=N\S(=O)(=O)c3cccs3)c3ccccc3C2=O)c(C)c1	none (no result: GalR3 antagonist)
COc1ccc(CCC(=O)Nc2ccc3c(c2)OCCO3)cc1	CHO parental Ca 34.6
COc1ccc(/C=C2\CCc3c2nc2ccccc2c3C(=O)O)cc1OC	OX1R antag-2 75
CCN1C(=O)c2ccccc2S(=O)(=O)c2ccc(C(=O)NCCOC)cc21	none
O=C(COC(=O)c1ccc(Br)o1)Nc1ncc([N+](=O)[O-])s1	OX1R antag-2 41.2 (no result: GPR7 antag)
CCOC(=O)c1c(/N=C/c2cc([N+](=O)[O-])ccc2O)sc(C)c1C	GPR7 antag 23.1
COc1ccc(N(CC(=O)NCc2cccnc2)S(=O)(=O)c2ccccc2[N+](=O)[O-])c(OC)c1	none
CC(Oc1ccc(Cl)cc1)C(=O)NCCN1C(=O)S/C(=C\c2cccnc2)C1=O (stereo not drawn)	none
Oc1ccc(N=Nc2ccc3c(c2)OCCO3)c2cccnc12	OX1R antag-1 47.9, CHO parental Ca 44.7
CCN(CC)S(=O)(=O)c1cccc(NC(=O)Nc2cccc(C(F)(F)F)c2)c1	CHO parental Ca 59, OX1R antag-2 39
CC1CCN(C(c2ccc(N(C)C)cc2)c2nnnn2Cc2ccc(F)cc2)CC1 (stereo not drawn)	none
CSc1nc(C)cc(OCCNS(=O)(=O)c2cc(C)ccc2C)n1	OX1R antag-2 70.7
Cn1c(=O)cc(SCC(=O)NCc2ccco2)c2ccccc21	none
CC(C)(C)c1ccc(S(=O)(=O)N2CCN(C(=O)C(=O)c3cccc(C(F)(F)F)c3)CC2)cc1	none (no result: OX1R antag-1, CHO parental Ca, GPR7 antag, OX1R antag-2)
CCOc1cc(N(CC)CC)ccc1/C=C(/C#N)c1nc2ccccc2[nH]1	OX1R antag-1 109.2, CHO parental Ca 70.5, OX1R antag-2 71.0
CNc1nc(SC)n(C)c(=O)c1N=O	OX1R antag-2 48.4 (no result: GalR3 antagonist)
CCCN1CCN(c2nc(-c3cccs3)nc3ccccc23)CC1	none
CSc1cc(-c2ccncc2)nc(-c2ccc(Cl)cc2)c1	none
O=C(C1CCCN1S(=O)(=O)c1cccc2cccnc12)N1CCc2ccccc21 (stereo not drawn)	OX1R antag-2 47
O=C(COC(=O)c1ccc2c(c1Cl)C(=O)c1ccccc1C2=O)NC1CC1	OX1R antag-2 61
C/C=C(/C)C(=O)OC1c2c(ccc3ccc(=O)oc23)OC(C)(C)C1OC(=O)/C(C)=C\C (stereo not drawn)	CHO parental Ca 75, OX1R antag-2 44
COc1ccc(S(=O)(=O)NC(=O)C2(C)CCN2C(=O)Cc2cccc3ccccc23)cc1 (stereo not drawn)	none (no result: OX1R antag-1, CHO parental Ca, GPR7 antag, OX1R antag-2)
CCOC(=O)N1CCC(NC(=S)Nc2ccc3nc(N4CCN(CC)CC4)cc(C)c3c2)CC1	none
COc1ccc(CSC2=NCCN2)cc1Br	none
CCOC(=O)C1=C(C)Nc2ccccc2N=C1NC(=O)c1oc2ccccc2c1COC	OX1R antag-2 30.4 (no result: GPR7 antag)
Cc1ccc(S(=O)(=O)NCCNS(=O)(=O)c2ccccc2Br)cc1	none (no result: GPR7 antag)
CN(CC(=O)N1CCc2ccccc21)S(=O)(=O)c1cccc2cccnc12	OX1R antag-2 60
COC(=O)C1CCCCN1C(=O)c1cc(COc2cccc3cccnc23)on1 (stereo not drawn)	none
CCOc1ccc(-c2c(=O)n(OCc3ccccn3)c3ccccc3[n+]2[O-])cc1	OX1R antag-2 62
CCOc1cccc(-c2c(C(=O)N/N=C/c3ccc(C)s3)nnn2-c2nonc2N)c1	none
O=C(c1cc2cc([N+](=O)[O-])ccc2s1)N1CCOCC1	OX1R antag-2 46.1
O=C(CN1C(=O)COc2ccc(S(=O)(=O)N3CCCC3)cc21)NC1CC1	none
COc1cccc(C(=O)N2CCC[C@H]2C(=O)N2CCC[C@H]2C(=O)N(C)Cc2ccccc2)c1	none (no result: OX1R antag-1, CHO parental Ca, GPR7 antag, OX1R antag-2)
O=C(CSC1=NCCS1)NC(c1ccccc1)c1ccccc1	none
CNC(=O)Nc1cccc(-c2ccnc(C)n2)c1	none
Cc1cc(OCC(=O)Nc2cccc(S(=O)(=O)N3CCCC3)c2)ccc1Cl	none (no result: OX1R antag-1, CHO parental Ca, GPR7 antag, OX1R antag-2)
O=c1c(-c2ccccc2)c(O)nc2ccccn12	GPR7 antag 18.7
CCOc1ccc(/C=C2\CCCc3c2nc2ccccc2c3C(=O)O)cc1OC	CHO parental Ca 30, OX1R antag-2 82 (no result: GalR3 antagonist)
CCc1cccc(NC(=O)CCCn2nc(CC)n3c(cc4occc43)c2=O)c1	OX1R antag-2 42
COc1ccc(-c2ccc(=O)n(Cc3c(F)cccc3Cl)n2)cc1	none
